Each structure is given as a SMILES string. pEC50: −log10 of the molar value. Some results are limits rather than exact numbers.

One may read the inhibition as the change of the read-out against control, counted positive when it falls. What is called pEC50 is −log10 of the EC50, conventionally taken in molar units.

The subject of data set [1] is Rattus norvegicus. Put plainly: Protection against STZ-induced diabetic retinopathy Brown Norway rat model assessed as reduction in vascular leakage by measuring retinal vascular permeability at 23 mg/kg, ip administered daily for 4 weeks starting at 2 weeks post STZ challenge measured per mg of total retinal protein by Evan blue dye based assay (reference value: 0.090 +/- 0.015 microg). In kind it is functional. The method, boiled down: (§1)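 Male Brown Norway rats aged 8 weeks (legend: 7–8 weeks) made diabetic with STZ 55 mg/kg i.p.; blood glucose >350 mg/dl at day 3. Starting 2 weeks after STZ, daily i.p. compound or same-volume vehicle for 4 weeks. Under ketamine/xylazine, Evans blue 30 mg/ml at 1 µl/g given i.v. via femoral vein and circulated 2 h. Perfusion with 1% paraformaldehyde in citrate buffer, pH 4.2, at 37°C. Retina extracted in formamide 18 h at 70°C, ultracentrifuged, A620 read. Dye amount from a standard curve, normalized to total protein. Groups compared by Student's t-test, mean ± SD.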

A short description of data set [2]: Toxicity in STZ-induced diabetic retinopathy Brown Norway rat model assessed as liver weight at 23 mg/kg, ip administered daily for 4 weeks starting at 2 weeks post STZ challenge relative to body weight (reference value: 4.36 +/- 0.37%). Type of data set: organism-based. Conditions: in vivo; call rule not given here.
A short description of data set [3]: Stability in human pooled liver microsomes preincubated for 5 mins prior to addition of NADPH-regenerating system and measured up to 60 mins by HPLC-MS/MS analysis. In kind it is ADME, Microsome. Conditions: 1 h. The method, boiled down: (§2)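 Compound pre-incubated 5 min at 37 °C with pooled liver microsomes in phosphate buffer, pH 7.4. NADPH-generating system then added; samples taken at 0, 15, 30, 45 and 60 min and quenched in acetonitrile/methanol. […] References: propranolol, imipramine, verapamil, terfenadine. Run in duplicate.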
For orientation: Liver microsomes are vesicles of endoplasmic reticulum, rich in cytochrome P450 enzymes.

A short description of data set [4]: Stability in Sprague Dawley rat pooled liver microsomes preincubated for 5 mins prior to addition of NADPH-regenerating system and measured up to 60 mins by HPLC-MS/MS analysis. Conditions: 1 h. Type of data set: ADME, Microsome. The method, boiled down:
as §2

Data set [5] addresses T1, Peroxisome proliferator-activated receptor alpha (Homo sapiens) (UniProt Q07869).
T1 sequence (whole entry): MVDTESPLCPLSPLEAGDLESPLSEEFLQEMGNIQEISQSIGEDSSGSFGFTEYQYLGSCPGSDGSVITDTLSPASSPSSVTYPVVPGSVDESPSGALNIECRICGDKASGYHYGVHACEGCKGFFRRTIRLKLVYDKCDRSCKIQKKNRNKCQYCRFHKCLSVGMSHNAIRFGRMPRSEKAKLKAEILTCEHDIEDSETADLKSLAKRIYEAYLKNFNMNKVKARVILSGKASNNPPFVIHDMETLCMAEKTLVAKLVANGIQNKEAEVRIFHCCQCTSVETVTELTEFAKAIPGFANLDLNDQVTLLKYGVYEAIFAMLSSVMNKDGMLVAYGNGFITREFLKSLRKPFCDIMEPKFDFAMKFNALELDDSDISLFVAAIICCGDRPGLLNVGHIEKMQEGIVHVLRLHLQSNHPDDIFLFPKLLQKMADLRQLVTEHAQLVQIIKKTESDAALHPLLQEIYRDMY
Put plainly: Binding affinity to His tagged PPARalpha LBD (unknown origin) expressed in Escherichia coli Rosetta (DE3) assessed as change in entropy at 25 degree C by isothermal titration calorimetry.

The next data set addresses hERG (KCNH2) (Homo sapiens, UniProt Q12809). Nature of the data set: Inhibition of human ERG stably expressed in CHOK1 cells assessed as tail current amplitude at 10 uM incubated for 5 mins measured after deploarization to +20 mV for 2s followed by 1s pulse to -40 mV with holding potential of -80 mV by Qpatch clamp assay relative to control. In kind it is cell-based. The settings on record: CHO-K1 cells stably expressing human ERG. The method, boiled down: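 Whole-cell automated patch clamp at room temperature on CHO-K1 cells stably carrying human hERG cDNA. Holding potential -80 mV; tail current evoked by 2 s step to +20 mV then 1 s to -40 mV.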

Data set [6] has as its target T2, Peroxisome proliferator-activated receptor alpha (Homo sapiens, UniProt Q07869).
T2 sequence (Q07869 whole entry): T1 sequence (whole entry)

The target of data set [7] is T2, Peroxisome proliferator-activated receptor alpha. Put plainly: Binding affinity to PPARalpha in human MIO-M1 cells assessed as increase in thermal stability preincubated for 3 hrs followed by exposure to 45.5 degree C for 10 mins by CETSA. Type of data set: cell-based. The procedure, abridged: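 Human retinal Müller glial MIO-M1 cells grown in DMEM with 10% FBS. They were then heated at Tagg(75) for 10 min. Lysis used cold PBS with 0.1% Triton X-100 and protease inhibitors, and unstable protein was removed by centrifugation. Soluble PPARα was quantified by anti-PPARα immunoblot, normalized to loading control, and EC50 fitted. Single experiment, duplicate.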

Data set [8] has as its target T3, Peroxisome proliferator-activated receptor gamma (Homo sapiens, UniProt P37231).
T3 sequence (P37231 whole entry): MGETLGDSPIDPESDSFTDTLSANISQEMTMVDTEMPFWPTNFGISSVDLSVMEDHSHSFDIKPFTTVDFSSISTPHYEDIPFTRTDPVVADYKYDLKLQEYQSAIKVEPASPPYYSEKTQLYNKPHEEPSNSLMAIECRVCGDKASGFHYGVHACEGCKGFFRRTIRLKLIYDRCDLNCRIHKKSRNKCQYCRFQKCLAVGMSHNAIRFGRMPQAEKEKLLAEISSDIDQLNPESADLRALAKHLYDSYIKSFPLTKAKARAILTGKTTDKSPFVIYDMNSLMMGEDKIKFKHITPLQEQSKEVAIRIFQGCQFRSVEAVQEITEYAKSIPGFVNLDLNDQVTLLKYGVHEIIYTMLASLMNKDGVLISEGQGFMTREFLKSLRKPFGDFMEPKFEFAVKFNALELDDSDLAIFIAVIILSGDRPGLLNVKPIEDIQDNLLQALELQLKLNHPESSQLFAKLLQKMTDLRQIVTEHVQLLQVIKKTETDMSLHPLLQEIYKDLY
Nature of the data set: Agonist activity at human PPARgamma expressed in nonhuman mammalian cells assessed as increase in receptor transcriptional activity incubated for 22 to 24 hrs by luciferase reporter gene assay. In kind it is cell-based. The method, boiled down: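 Reporter cells (nonhuman mammalian, engineered PPAR receptor with luciferase linked to response promoter) pre-incubated 4–6 h at 37 °C, 5% CO2 in medium with 10% charcoal-stripped FBS. Medium replaced with compound-containing screening medium, 22–24 h at 37 °C, then luciferase detection reagent, luminescence read. Multi-point dose-response for EC50; mean ± SEM of at least two separate experiments in triplicate.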

Data set [9] has as its target T4, Peroxisome proliferator-activated receptor delta (Homo sapiens, UniProt Q03181).
T4 sequence (Q03181 whole entry): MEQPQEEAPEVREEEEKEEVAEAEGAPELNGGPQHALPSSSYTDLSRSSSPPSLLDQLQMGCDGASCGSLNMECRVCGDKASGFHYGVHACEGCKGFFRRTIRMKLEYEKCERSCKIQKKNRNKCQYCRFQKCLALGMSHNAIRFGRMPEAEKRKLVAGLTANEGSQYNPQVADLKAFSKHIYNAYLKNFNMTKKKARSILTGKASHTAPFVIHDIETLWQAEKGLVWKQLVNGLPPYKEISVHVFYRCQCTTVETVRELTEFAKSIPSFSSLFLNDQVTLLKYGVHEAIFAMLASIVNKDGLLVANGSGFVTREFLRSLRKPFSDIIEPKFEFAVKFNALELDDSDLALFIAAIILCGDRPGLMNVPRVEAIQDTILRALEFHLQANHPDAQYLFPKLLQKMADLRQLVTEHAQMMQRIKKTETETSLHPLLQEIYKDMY
Put plainly: Agonist activity at human PPARdelta expressed in nonhuman mammalian cells assessed as increase in receptor transcriptional activity incubated for 22 to 24 hrs by luciferase reporter gene assay. In kind it is cell-based. On the technique in general: In a reporter assay the amount or activity of a reporter protein is the signal.

In data set [10] the target is T1, Peroxisome proliferator-activated receptor alpha (Homo sapiens). Put plainly: Binding affinity to His-tagged PPARalpha LBD (unknown origin) expressed in Escherichia coli Rosetta (DE3) assessed as change in enthalpy at 25 degree C by isothermal titration calorimetry. (In general: Isothermal titration calorimetry measures the heat released or taken up as one component is titrated into another.)

Data set [11] has the same target. Nature of the data set: Agonist activity at human PPARalpha expressed in nonhuman mammalian cells assessed as maximal increase in receptor transcriptional activity incubated for 22 to 24 hrs by luciferase reporter gene assay relative to GW590735. Type of data set: cell-based.
Data set [12] concerns Rattus norvegicus. Nature of the data set: Protection against STZ-induced diabetic retinopathy Brown Norway rat model assessed as reduction in vascular leakage by measuring retinal vascular permeability at 25 mg/kg, ip administered daily for 4 weeks starting at 2 weeks post STZ challenge measured per mg of total retinal protein by Evan blue dye based assay (reference value: 0.090 +/- 0.015 microg). In kind it is functional. The method, boiled down: as §1

For the next data set, the system named is 661W. Nature of the data set: Cytotoxicity against mouse 661W cells assessed as cell death at 200 uM incubated for overnight by colorimetric enzyme coupled LDH assay. In kind it is cell-based.
Data set [13] can be described thus: Toxicity in STZ-induced diabetic retinopathy Brown Norway rat model assessed as liver weight at 25 mg/kg, ip administered daily for 4 weeks starting at 2 weeks post STZ challenge relative to body weight (reference value: 4.36 +/- 0.37%). In kind it is organism-based. Conditions: in vivo.
The nature of data set [14]: Half life in human pooled liver microsomes preincubated for 5 mins prior to addition of NADPH-regenerating system and measured up to 60 mins by HPLC-MS/MS analysis. In kind it is ADME, Microsome. Conditions: 1 h.
The nature of data set [15]: Toxicity in STZ-induced diabetic retinopathy Brown Norway rat model at 25 mg/kg, ip administered for 1 month starting at 2 weeks post STZ challenge. Conditions: in vivo, 336 h. In kind it is organism-based.
The nature of data set [16]: Half life in Sprague Dawley rat pooled liver microsomes preincubated for 5 mins prior to addition of NADPH-regenerating system and measured up to 60 mins by HPLC-MS/MS analysis. Type of data set: ADME, Microsome. Conditions: 1 h.
Data set [17] has as its target Voltage-gated inwardly rectifying potassium channel KCNH2 (Homo sapiens, UniProt Q12809). Nature of the data set: Inhibition of human ERG stably expressed in CHOK1 cells assessed as tail current amplitude at 0.1 to 10 uM incubated for 5 mins measured after deploarization to +20 mV for 2s followed by 1s pulse to -40 mV with holding potential of -80 mV by Qpatch clamp assay. Type of data set: cell-based. The method, boiled down: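 Whole-cell automated patch clamp at room temperature. CHO-K1 cells were detached with trypsin and held in serum-free medium. Intracellular solution was KCl/EGTA/MgATP/HEPES at pH 7.2; extracellular solution was NaCl/KCl/CaCl2/glucose/HEPES at pH 7.4, applied first for 5 min. Compound given at 0.1, 1 and 10 μM in rising order, 5 min each, on the same cell. Percent inhibition taken from tail current before and after compound. E-4031 reference. Run in duplicate.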

Sequence of hERG (KCNH2) (Q12809 whole entry): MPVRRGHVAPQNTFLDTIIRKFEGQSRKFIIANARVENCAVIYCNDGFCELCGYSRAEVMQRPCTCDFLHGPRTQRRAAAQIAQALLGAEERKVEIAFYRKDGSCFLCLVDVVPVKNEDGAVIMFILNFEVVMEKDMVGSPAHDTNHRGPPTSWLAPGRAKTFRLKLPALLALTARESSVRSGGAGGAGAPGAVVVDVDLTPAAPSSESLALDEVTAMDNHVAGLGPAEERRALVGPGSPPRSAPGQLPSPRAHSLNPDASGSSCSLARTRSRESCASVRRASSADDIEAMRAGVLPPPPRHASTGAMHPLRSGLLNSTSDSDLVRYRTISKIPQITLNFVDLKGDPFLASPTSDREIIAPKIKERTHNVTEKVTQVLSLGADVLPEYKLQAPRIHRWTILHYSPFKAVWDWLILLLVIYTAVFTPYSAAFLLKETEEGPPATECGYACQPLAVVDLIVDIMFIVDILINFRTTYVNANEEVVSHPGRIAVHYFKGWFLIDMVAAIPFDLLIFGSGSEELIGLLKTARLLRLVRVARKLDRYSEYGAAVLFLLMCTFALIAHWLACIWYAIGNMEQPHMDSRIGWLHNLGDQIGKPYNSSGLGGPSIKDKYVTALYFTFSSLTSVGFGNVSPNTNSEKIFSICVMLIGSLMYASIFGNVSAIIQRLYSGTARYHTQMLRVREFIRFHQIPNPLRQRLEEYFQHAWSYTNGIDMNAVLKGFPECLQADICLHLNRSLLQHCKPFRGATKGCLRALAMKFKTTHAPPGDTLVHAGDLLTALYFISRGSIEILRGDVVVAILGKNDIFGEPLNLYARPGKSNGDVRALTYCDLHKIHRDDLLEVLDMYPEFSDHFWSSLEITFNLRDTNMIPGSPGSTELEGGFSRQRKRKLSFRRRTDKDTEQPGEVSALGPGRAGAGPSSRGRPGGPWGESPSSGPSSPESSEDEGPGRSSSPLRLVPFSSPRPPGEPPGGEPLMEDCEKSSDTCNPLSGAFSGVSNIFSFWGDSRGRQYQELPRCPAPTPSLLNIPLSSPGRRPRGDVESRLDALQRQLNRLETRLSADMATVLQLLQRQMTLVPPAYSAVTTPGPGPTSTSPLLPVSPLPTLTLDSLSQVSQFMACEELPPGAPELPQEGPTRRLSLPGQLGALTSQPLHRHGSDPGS
Sequence of Voltage-gated inwardly rectifying potassium channel KCNH2 (Q12809 whole entry): as above

For `CC(C)(Oc1ccc(C(=O)c2ccc(Cl)cc2)cc1)C(=O)O` [FENOFIBRIC ACID], the Activity in the data set on Rattus norvegicus [1] was 0.059 µg; in [2], 5.79%.

Consider `Cc1cc(CNc2cccc(C(=O)O)c2)ccc1OCc1ccc(F)cc1`, for which the Stability result in [3] and in [4] was “Stable” throughout. The -TdeltaS in data set [5] is -1.65 kcal/mol. In addition, on hERG (KCNH2), the inhibition at 5 min, 10 µM amounted to 10%. Moreover, the pEC50 in data set [6] is 7.43; in data set [7], 7.03.

For the compound `O=C(O)c1cccc(NCc2ccc(OCc3ccc(F)cc3)cc2)c1`, the negative logarithm of the EC50 (pEC50) in data set [8] and in [9] was below 4.00 each time. In [5], the -TdeltaS amounted to 0.98 kcal/mol. For the same compound, the deltaH in data set [10] is -8.18 kcal/mol. The fold change (FC) in [11] turned out to be 1.3.

Turning to `COc1ccc(COc2ccc(CNc3cccc(C(=O)O)c3)cc2)cc1`, the Activity is 0.062 µg in the data set with Rattus norvegicus [12], “Non-Toxic” in the data set with 661W, 4.68% in data set [13] and “Non-Toxic” in data set [15]. Further, the pEC50 was below 4.00 in data set [8], below 4.00 in data set [9], 5.35 in data set [6] and 6.52 in data set [7]. The -TdeltaS in data set [5] stood at 5.71 kcal/mol. Besides, the t1/2 in [14] and in [16] was above 1 h each time. Also, the inhibition at 5 min, 10 µM on hERG (KCNH2) was 10%. Further, the “inhibition (INH)” value in data set [17] is recorded as “Not Active”.

Source of the values: ChEMBL document CHEMBL4342468, “Evolution of a 4-Benzyloxy-benzylamino Chemotype to Provide Efficacious, Potent, and Isoform Selective PPARα Agonists as Leads for Retinal Disorders” (J Med Chem, 2020).
